Converted amounts (≈) assume the structure as drawn.
How the values were obtained:
P. falciparum (D6) = assay: in vitro antimalarial activity, plasmodial LDH; assay type: cell-based, Plasmodium falciparum; settings: Plasmodium falciparum, D6, 72 h, read-out: P. falciparum (D6) IC50
P. falciparum (W2) = assay: in vitro antimalarial activity, plasmodial LDH; assay type: cell-based, Plasmodium falciparum; settings: Plasmodium falciparum, W2, 72 h, read-out: P. falciparum (W2) IC50, CQ-resistant W2 strain, 72 h
Outline: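 P. falciparum-infected erythrocytes (2% parasitemia, 2% hematocrit) in RPMI 1640 with 10% human serum and 60 μg/mL amikacin. Exposed to test compound dilutions for 72 h at 37 °C under 90% N2/5% O2/5% CO2. LDH measured with Malstat reagent (30 min, room temperature), then NBT/PES for 1 h in the dark, stopped with 5% acetic acid, read at 650 nm. IC50 from dose-response curves.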

[1] = system: SK-MEL, KB, BT-549, SK-OV-3, VERO and LLC-PK1 cells; assay: cytotoxicity, neutral red uptake assay; assay type: cell-based, mammalian; settings: highest test concentration 4760 ng/mL
Outline: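 Cells seeded at 25 000/well and allowed 24 h to reach confluence. Test compound was then added and incubated 48 h. Viable cells were counted by a modified neutral red uptake method. The panel was four human cancer lines and two noncancerous mammalian kidney lines. Doxorubicin served as positive control and DMSO as negative control.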

[2] = system: L. donovani promastigotes; assay: in vitro antileishmanial activity, alamarBlue assay; assay type: cell-based, Leishmania donovani; settings: Leishmania donovani, 48 h; for IC50: read-out: L. donovani IC50, promastigotes, 48 h; for IC90: read-out: L. donovani IC90, promastigotes, 48 h
C. albicans ATCC90028 = assay: in vitro antifungal activity; assay type: cell-based, Candida albicans; settings: Candida albicans; for IC50: ATCC90028, read-out: C. albicans IC50; for MFC: ATCC90028, read-out: C. albicans MFC; for MIC: ATCC90028, read-out: C. albicans MIC
Outline: (§1)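 Modified NCCLS broth method in Sabouraud dextrose. Inoculum set by OD630 to 1.5 × 10^3 CFU/mL. Test compound serially diluted in 20% DMSO/saline, duplicate wells, up to 20 μg/mL. Incubated 70–74 h at 35 °C; 530 nm read before and after. IC50 is 50% growth inhibition; MIC is no detectable growth. MFC from clear wells subcultured on agar. Amphotericin B control.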

C. neoformans ATCC90113 = assay: in vitro antifungal activity; assay type: cell-based, Cryptococcus neoformans; settings: Cryptococcus neoformans; for IC50: ATCC90113, read-out: C. neoformans IC50; for MFC: ATCC90113, read-out: C. neoformans MFC; for MIC: ATCC90113, read-out: C. neoformans MIC
Outline: as §1

A. fumigatus ATCC 90906 = assay: in vitro antifungal activity; assay type: cell-based, Aspergillus fumigatus; settings: Aspergillus fumigatus; for IC50: ATCC90906, read-out: A. fumigatus IC50; for MFC: ATCC90906, read-out: A. fumigatus MFC; for MIC: ATCC90906, read-out: A. fumigatus MIC
Outline: as §1

SA (ATCC29213) = assay: in vitro antibacterial activity; assay type: cell-based; settings: Staphylococcus aureus; for IC50: ATCC29213, read-out: IC50 (concentration that affords 50% growth inhibition), SA; for MBC: ATCC29213, read-out: MBC (minimum bactericidal concentration), SA; for MIC: ATCC29213, read-out: MIC, SA
Outline: (§2)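 Test compound serially diluted in 20% DMSO/saline and plated in duplicate, up to 20 μg/mL. Inoculum in cation-adjusted Mueller–Hinton broth, pH 7.3, set by OD630 to 5 × 10^5 CFU/mL. Incubated 16–20 h at 35 °C; 530 nm read before and after. IC50 is 50% growth inhibition; MIC is no detectable growth. MBC from clear wells subcultured on agar. Ciprofloxacin control.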

MRSA (ATCC33591) = assay: in vitro antibacterial activity; assay type: cell-based, methicillin-resistant Staphylococcus aureus; settings: Staphylococcus aureus, ATCC33591|MRSA, read-out: MIC, MRSA
Outline: as §2

[3] = system: M. intracellulare (ATCC23068); assay: in vitro antibacterial activity, modified alamarBlue procedure; assay type: cell-based, Mycobacterium intracellulare; settings: Mycobacterium intracellulare; for IC50: ATCC23068, read-out: IC50 (concentration that affords 50% growth inhibition), M. intracellulare; for MBC: ATCC23068, read-out: MBC (minimum bactericidal concentration), M. intracellulare; for MIC: ATCC23068, read-out: MIC, M. intracellulare
Outline: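 Modified alamarBlue microplate method. Test compound serially diluted in 20% DMSO/saline, duplicate wells, up to 20 μg/mL. Inoculum 2.0 × 10^6 CFU/mL in Middlebrook 7H9 with OADC, pH 7.3, containing 5% alamarBlue. Incubated 70–74 h at 37 °C, 10% CO2; fluorescence 544ex/590em read before and after. MIC: no blue-to-pink change. MBC by subculturing blue wells on agar. Ciprofloxacin control.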

In the case of CCCCCOc1c(OC)cc(NC(C)CCCNC(=O)C(N)CCCNC(=N)N)c2nc(C(C)(C)C)ccc12 (stereo not drawn) [compound 94, 2-Amino-N-(4-(2-tert-butyl-6-methoxy-5-(pentyloxy)quinolin-8-ylamino)pentyl)-5-guanidinopentanamide], the IC50 (P. falciparum (D6)) is reported as 4.76 µg/mL (≈ 8.53 µM), the IC50 (P. falciparum (W2)) is reported as 4 µg/mL (≈ 7.17 µM) and the “cytotoxicity CTX” value [1] is reported as “NC (NC, not cytotoxic up to 4760 ng/mL (4.76 μg/mL))”. The IC50 [2] was 18 µg/mL (≈ 32.3 µM), the IC90 [2] was 32 µg/mL (≈ 57.4 µM) and the IC50 (C. albicans ATCC90028) was 18.6 µg/mL (≈ 33.4 µM). It also gave an MFC (C. albicans ATCC90028) of 20 µg/mL (≈ 35.9 µM), an MIC (C. albicans ATCC90028) of 20 µg/mL (≈ 35.9 µM) and an IC50 (C. neoformans ATCC90113) of 1.41 µg/mL (≈ 2.53 µM). The MFC (C. neoformans ATCC90113) was 2.5 µg/mL (≈ 4.48 µM), the MIC (C. neoformans ATCC90113) was 2.5 µg/mL (≈ 4.48 µM) and the IC50 (A. fumigatus ATCC 90906) was greater than 20 µg/mL. The MFC (A. fumigatus ATCC 90906) was greater than 20 µg/mL, the MIC (A. fumigatus ATCC 90906) was greater than 20 µg/mL and the IC50 (SA (ATCC29213)) was 5.85 µg/mL (≈ 10.5 µM). It also gave an MBC (SA (ATCC29213)) of 20 µg/mL (≈ 35.9 µM), an MIC (SA (ATCC29213)) of 10 µg/mL (≈ 17.9 µM) and an MIC (MRSA (ATCC33591)) of 10 µg/mL (≈ 17.9 µM). For the same compound, the IC50 [3] was 11.2 µg/mL (≈ 20.1 µM), the MBC [3] was 20 µg/mL (≈ 35.9 µM) and the MIC [3] was 20 µg/mL (≈ 35.9 µM).
With CCCCCCOc1c(OC)cc(NC(C)CCCNC(=O)C(N)Cc2cnc[nH]2)c2nc(C(C)(C)C)ccc12 (stereo not drawn) [compound 105, 2-Amino-N-(4-(2-tert-butyl-5-(hexyloxy)-6-methoxyquinolin-8-ylamino)pentyl)-3-(1H-imidazole-5-yl)propanamide] the IC50 (P. falciparum (D6)) was 2.4 µg/mL (≈ 4.34 µM), the IC50 (P. falciparum (W2)) was 1.7 µg/mL (≈ 3.08 µM) and the “cytotoxicity CTX” value [1] was “NC (NC, not cytotoxic up to 4760 ng/mL (4.76 μg/mL))”. The IC50 [2] was 3.5 µg/mL (≈ 6.33 µM), the IC90 [2] was 7 µg/mL (≈ 12.7 µM) and the IC50 (C. albicans ATCC90028) was 19.4 µg/mL (≈ 35.1 µM). It also gave an MFC (C. albicans ATCC90028) greater than 20 µg/mL, an MIC (C. albicans ATCC90028) greater than 20 µg/mL and an IC50 (C. neoformans ATCC90113) greater than 20 µg/mL. It also gave an MFC (C. neoformans ATCC90113) greater than 20 µg/mL, an MIC (C. neoformans ATCC90113) greater than 20 µg/mL and an IC50 (A. fumigatus ATCC 90906) greater than 20 µg/mL. It also gave an MFC (A. fumigatus ATCC 90906) greater than 20 µg/mL, an MIC (A. fumigatus ATCC 90906) greater than 20 µg/mL and an IC50 (SA (ATCC29213)) of 2.79 µg/mL (≈ 5.05 µM). The MBC (SA (ATCC29213)) was 10 µg/mL (≈ 18.1 µM), the MIC (SA (ATCC29213)) was 5 µg/mL (≈ 9.05 µM) and the MIC (MRSA (ATCC33591)) was 10 µg/mL (≈ 18.1 µM). It also gave an IC50 [3] of 5.94 µg/mL (≈ 10.7 µM), an MBC [3] of 10 µg/mL (≈ 18.1 µM) and an MIC [3] of 10 µg/mL (≈ 18.1 µM).
CCCCCOc1c(OC)cc(NC(C)CCCNC(=O)C(N)CC(C)C)c2nc(C(C)(C)C)ccc12 (stereo not drawn) [compound 95, 2-Amino-N-(4-(2-tert-butyl-6-methoxy-5-(pentyloxy)quinolin-8-ylamino)pentyl)-4-methylpentanamide] was tested, and the IC50 (P. falciparum (D6)) was 3.5 µg/mL (≈ 6.8 µM), the IC50 (P. falciparum (W2)) was 2.3 µg/mL (≈ 4.47 µM) and the “cytotoxicity CTX” value [1] was “NC (NC, not cytotoxic up to 4760 ng/mL (4.76 μg/mL))”. For the same compound, the IC50 [2] was 3.5 µg/mL (≈ 6.8 µM), the IC90 [2] was 6.5 µg/mL (≈ 12.6 µM) and the IC50 (C. albicans ATCC90028) was 18.4 µg/mL (≈ 35.8 µM). The MFC (C. albicans ATCC90028) was greater than 20 µg/mL, the MIC (C. albicans ATCC90028) was greater than 20 µg/mL and the IC50 (C. neoformans ATCC90113) was 1.68 µg/mL (≈ 3.26 µM). The MFC (C. neoformans ATCC90113) was 2.5 µg/mL (≈ 4.86 µM), the MIC (C. neoformans ATCC90113) was 2.5 µg/mL (≈ 4.86 µM) and the IC50 (A. fumigatus ATCC 90906) was greater than 20 µg/mL. The MFC (A. fumigatus ATCC 90906) was greater than 20 µg/mL, the MIC (A. fumigatus ATCC 90906) was greater than 20 µg/mL and the IC50 (SA (ATCC29213)) was 2.56 µg/mL (≈ 4.97 µM). The MBC (SA (ATCC29213)) was 5 µg/mL (≈ 9.71 µM), the MIC (SA (ATCC29213)) was 5 µg/mL (≈ 9.71 µM) and the MIC (MRSA (ATCC33591)) was 10 µg/mL (≈ 19.4 µM). The IC50 [3] was 12.6 µg/mL (≈ 24.4 µM), the MBC [3] was 20 µg/mL (≈ 38.9 µM) and the MIC [3] was 20 µg/mL (≈ 38.9 µM).
With CCCCCCCCOc1c(OC)cc(NC(C)CCCNC(=O)C(N)C(C)CC)c2nc(C(C)(C)C)ccc12 (stereo not drawn) [compound 119, 2-Amino-N-(4-(2-tert-butyl-6-methoxy-5-(octyloxy)quinolin-8-ylamino)pentyl)-3-methylpentanamide] the IC50 (P. falciparum (D6)) was greater than 4.76 µg/mL, the IC50 (P. falciparum (W2)) was greater than 4.76 µg/mL and the “cytotoxicity CTX” value [1] was “NC (NC, not cytotoxic up to 4760 ng/mL (4.76 μg/mL))”. The IC50 [2] was 6.04 µg/mL (≈ 10.8 µM), the IC90 [2] was 26.9 µg/mL (≈ 48.4 µM) and the IC50 (C. albicans ATCC90028) was greater than 20 µg/mL. The MFC (C. albicans ATCC90028) was greater than 20 µg/mL, the MIC (C. albicans ATCC90028) was greater than 20 µg/mL and the IC50 (C. neoformans ATCC90113) was 2.87 µg/mL (≈ 5.15 µM). It also gave an MFC (C. neoformans ATCC90113) of 10 µg/mL (≈ 18 µM), an MIC (C. neoformans ATCC90113) of 10 µg/mL (≈ 18 µM) and an IC50 (A. fumigatus ATCC 90906) greater than 20 µg/mL. For the same compound, the MFC (A. fumigatus ATCC 90906) was greater than 20 µg/mL, the MIC (A. fumigatus ATCC 90906) was greater than 20 µg/mL and the IC50 (SA (ATCC29213)) was 5.03 µg/mL (≈ 9.03 µM). The MBC (SA (ATCC29213)) was greater than 20 µg/mL, the MIC (SA (ATCC29213)) was greater than 20 µg/mL and the MIC (MRSA (ATCC33591)) was greater than 20 µg/mL. For the same compound, the IC50 [3] was greater than 20 µg/mL, the MBC [3] was greater than 20 µg/mL and the MIC [3] was greater than 20 µg/mL.

Reference: PMC6045484 (ACS Omega, 2018)
